Results reported in ChEMBL document CHEMBL4619800, “β-Hydroxy- and β-Aminophosphonate Acyclonucleosides as Potent Inhibitors of Plasmodium falciparum Growth” (J Med Chem, 2020).
Activity calls are given as the source filed them. The calls are words filed in the database; no cut-off is given here.

Legend:
Plasmodium falciparum [1] = assay: Antiplasmodial activity against Plasmodium falciparum 3D7 infected in erythrocytes assessed as reduction in [3H]hypoxanthine incorporation preincubated for 48 hrs followed by [3H]hypoxanthine addition and measured after 18 hrs by topcount scintillation counting analysis; format: functional, organism-based
Summary of the method: (§1)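 Modified Desjardins test. Infected erythrocytes at 1.5% final hematocrit and 0.6% parasitemia, in HEPES-buffered RPMI 1640 with 10% AB human serum and a range of compound concentrations, for 48 h. Then [³H]hypoxanthine (0.5 μCi/well) added for 18 h. Freeze-thaw lysis, filter harvest, scintillation counting, uninfected-erythrocyte background subtracted. IC50 from sigmoidal variable-slope regression. Mean of ≥3 independent experiments in duplicate.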

[2] = Toxicity in human K562 cells assessed as effect on cell growth measured after 24 hrs by [3H]thymidine incorporation based assay
Summary of the method: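 K562 cells seeded at 8000 per well in RPMI 1640 with 10% FCS. Incubated 24 h at 37 °C, 5% CO₂ with a range of compound concentrations. Then 0.5 μCi [³H]thymidine added for 6 h. Freeze-thaw, harvest of macromolecules and scintillation counting, with medium-only background subtracted.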

[3] = Selectivity index, ratio of IC50 for human K562 cells to IC50 for antiplasmodial activity against Plasmodium falciparum 3D7 infected in erythrocytes; format: toxicity, cell-based; details: K562 cells versus Plasmodium falciparum 3D7 in erythrocytes, read-out: Ratio IC50
Plasmodium falciparum [4] = assay: Antiplasmodial activity against synchronized ring stage Plasmodium falciparum 3D7 infected in erythrocytes assessed as effect on parasite development by measuring late schizont stage parasitemia at 2 uM supplemented with fresh medium containing compound every 24 hrs measured at 48 hrs by Giemsa/Diff-quick staining based fluorescence microscopic analysis (reference value: 0.4%); format: functional
Summary of the method: (§2)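 Tightly synchronized ring-stage culture at 2.5% hematocrit and 1–2% parasitemia, treated or not with 2 μM for 69 h, with drug-containing medium renewed every 24 h. Thin smears taken every 6 h, methanol-fixed and stained with Diff-Quick (pH 7.2). Parasitemia scored by parasite stage, and morphology examined.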

Plasmodium falciparum [5] = assay: Antiplasmodial activity against synchronized ring stage Plasmodium falciparum 3D7 infected in erythrocytes assessed as effect on parasite development by measuring late schizont stage parasitemia at 2 uM supplemented with fresh medium containing compound every 24 hrs measured at 42 hrs by Giemsa/Diff-quick staining based fluorescence microscopic analysis (reference value: 1.9%); format: functional; summary of the method: as §2
Plasmodium falciparum [6] = assay: Antiplasmodial activity against synchronized ring stage Plasmodium falciparum 3D7 infected in erythrocytes assessed as effect on parasite development by measuring ring stage parasitemia at 2 uM measured immediately by Giemsa/Diff-quick staining based fluorescence microscopic analysis (reference value: 2.1%); format: functional; summary of the method: as §2
Plasmodium falciparum [7] = assay: Antiplasmodial activity against synchronized ring stage Plasmodium falciparum 3D7 infected in erythrocytes assessed as effect on parasite development by measuring early schizont stage parasitemia at 2 uM supplemented with fresh medium containing compound every 24 hrs measured at 39 hrs by Giemsa/Diff-quick staining based fluorescence microscopic analysis (reference value: 2.1%); format: functional; summary of the method: as §2
Plasmodium falciparum [8] = assay: Antiplasmodial activity against synchronized ring stage Plasmodium falciparum 3D7 infected in erythrocytes assessed as effect on parasite development by measuring ring stage parasitemia at 2 uM measured after 24 hrs by Giemsa/Diff-quick staining based fluorescence microscopic analysis (reference value: 2.1%); format: functional; summary of the method: as §2
Plasmodium falciparum [9] = assay: Antiplasmodial activity against synchronized ring stage Plasmodium falciparum 3D7 infected in erythrocytes assessed as effect on parasite development by measuring ring stage parasitemia at 2 uM supplemented with fresh medium containing compound every 24 hrs measured at 48 hrs by Giemsa/Diff-quick staining based fluorescence microscopic analysis (reference value: 9.9%); format: functional; summary of the method: as §2
Plasmodium falciparum [10] = assay: Antiplasmodial activity against synchronized ring stage Plasmodium falciparum 3D7 infected in erythrocytes assessed as effect on parasite development by measuring ring stage parasitemia at 2 uM supplemented with fresh medium containing compound every 24 hrs measured at 69 hrs by Giemsa/Diff-quick staining based fluorescence microscopic analysis (reference value: 11.1%); format: functional; summary of the method: as §2
Plasmodium falciparum [11] = assay: Antiplasmodial activity against segmented schizont stage Plasmodium falciparum 3D7 infected in erythrocytes assessed as effect on merozoite development at 2 uM supplemented with fresh medium containing compound every 24 hrs measured at 45 hrs by Hoechst staining based immunofluorescence microscopic analysis; format: functional, organism-based
Summary of the method: (§3)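 Tightly synchronized ring-stage culture at 2.5% hematocrit and 1–2% parasitemia, treated or not with 2 μM; drug-containing medium changed every 24 h. At 45 h (segmented schizonts), smears fixed in 4% formaldehyde/PBS, glycine-quenched, Triton X-100-permeabilized and BSA-blocked. Stained with α-mTIP and α-MSP1 antibodies, then secondaries, with Hoechst labelling nuclei.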

Plasmodium falciparum [12] = assay: Antiplasmodial activity against segmented schizont stage Plasmodium falciparum 3D7 infected in erythrocytes assessed as effect on merozoite DNA content at 2 uM supplemented with fresh medium containing compound every 24 hrs measured at 45 hrs by Hoechst staining based immunofluorescence microscopic analysis; format: functional, organism-based; summary of the method: as §3
Plasmodium falciparum [13] = assay: Antiplasmodial activity against chloroquine-resistant Plasmodium falciparum FcM29 infected in erythrocytes assessed as reduction in [3H]hypoxanthine incorporation preincubated for 48 hrs followed by [3H]hypoxanthine addition and measured after 18 hrs by topcount scintillation counting analysis; format: functional, organism-based; summary of the method: as §1
Plasmodium falciparum [14] = assay: Antiplasmodial activity against chloroquine-resistant Plasmodium falciparum W2 infected in erythrocytes assessed as reduction in [3H]hypoxanthine incorporation preincubated for 48 hrs followed by [3H]hypoxanthine addition and measured after 18 hrs by topcount scintillation counting analysis; format: functional, organism-based; summary of the method: as §1
Plasmodium berghei [15] = assay: Antiplasmodial activity against Plasmodium berghei ANKA infected in ip dosed Swiss NMRI mouse assessed as reduction in parasitemia administered once daily for 4 days measured 24 hrs post-last dose by Giemsa-staining based assay; format: functional
Summary of the method: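 Female Swiss NMRI mice infected on day 0 by IV injection of 10⁷ P. berghei ANKA-infected erythrocytes. Dosed ip once daily for 4 days from day 1, 3 mice per group. Test doses 0–30 mg/kg in 0.9% NaCl; artesunate 0–27 mg/kg in DMSO. Controls received vehicle. Parasitemia counted on day 5 from Giemsa-stained smears, and ED50 taken as the dose giving 50% parasitemia reduction.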

Plasmodium berghei [16] = assay: Antiplasmodial activity against Plasmodium berghei ANKA infected in Swiss NMRI mouse assessed as parasitemia at 30 mg/kg, ip administered once daily for 4 days measured on day 11 by Giemsa-staining based assay relative to control; format: functional
Summary of the method: (§4)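 Female Swiss NMRI mice infected on day 0 by IV caudal-vein injection of 10⁷ P. berghei ANKA-infected erythrocytes (clone 2.34). Compound given ip in 0.9% NaCl, 100 μL per mouse, 3 mice per group. Either one daily dose for 4 consecutive days from day 1, or a single dose on day 1. Parasitemia counted on Giemsa-stained thin smears and followed for 30 days. Controls received vehicle only.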

Plasmodium berghei [17] = assay: Antiplasmodial activity against Plasmodium berghei ANKA infected in Swiss NMRI mouse assessed as parasitemia at 30 mg/kg, ip administered once daily for 4 days measured on day 14 by Giemsa-staining based assay relative to control; format: functional; summary of the method: as §4
Plasmodium berghei [18] = assay: Antiplasmodial activity against Plasmodium berghei ANKA infected in Swiss NMRI mouse assessed as reduction in parasitemia at 30 mg/kg, ip administered as single dose by Giemsa-staining based assay relative to control; format: functional; design: scale not given: the % may be the effect or the level left; summary of the method: as §4
Plasmodium berghei [19] = assay: Antiplasmodial activity against Plasmodium berghei ANKA infected in po dosed Swiss NMRI mouse assessed as reduction in parasitemia administered once daily for 4 days measured 24 hrs post-last dose by Giemsa-staining based assay; format: functional
Summary of the method: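 Female Swiss NMRI mice infected on day 0 by IV injection of 10⁷ P. berghei ANKA-infected erythrocytes. Oral dosing in water (100 μL, 3 mice per group) at 0, 1, 3, 10 and 30 mg/kg, once daily for 4 days from day 1. Water-only controls. Day-5 parasitemia counted on Giemsa-stained thin smears, and ED50 derived as the dose reducing parasitemia by 50%.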

Row | Compound | IC50 (Plasmodium falciparum [1]) | IC50 at 24 h [2] | selectivity ratio [3] | also measured
1 | Nc1nc(N)c2ncn(CC[C@H](O)CP(=O)(O)O)c2n1 | > 1000 µM | > 1000 µM | – | –
2 | Nc1nc(O)c2ncn(CC/C=C\P(=O)(O)O)c2n1 | > 100 µM | > 1000 µM | – | –
3 | Nc1ncnc2c1ncn2C[C@H](O)CP(=O)(O)O | > 1000 µM | > 1000 µM | – | –
4 | O=c1[nH]c(=O)c2ncn(CC[C@H](O)CP(=O)(O)O)c2[nH]1 | 910 µM | > 1000 µM | > 1 | –
5 | Nc1nc(N)c2ncn(CC[C@H](N)CP(=O)(O)O)c2n1 | > 100 µM | > 1000 µM | – | –
6 | Nc1nc(N)c2ncn(CC[C@@H](N)CP(=O)(O)O)c2n1 | > 100 µM | > 1000 µM | – | –
7 | Nc1nc2c(ncn2C[C@H](O)CP(=O)(O)O)c(=O)[nH]1 | 595 µM | > 1000 µM | > 1.7 | –
8 | Nc1nc(F)nc2c1ncn2CC[C@@H](O)CP(=O)(O)O | 26.3 µM | > 1000 µM | > 38 | –
9 | Nc1nc(N)c2ncn(CC[C@@H](O)CP(=O)(O)O)c2n1 | 48 µM | > 1000 µM | > 21 | –
10 | O=c1[nH]cnc2c1ncn2CC[C@H](O)CP(=O)(O)O | > 1000 µM | > 1000 µM | – | –
11 | Nc1nc(O)c2ncn(CC[C@H](N)CP(=O)(O)O)c2n1 | > 100 µM | > 1000 µM | – | –
12 | Nc1nc2c(ncn2CC[C@@H](O)CP(=O)([O-])[O-])c(=O)[nH]1.[Na+].[Na+] | 0.074 µM | > 1000 µM | > 1350 | Activity (Plasmodium falciparum [4]): 1.3%; Activity (Plasmodium falciparum [5]): 1.7%; Activity (Plasmodium falciparum [6]): 2.1%; Activity (Plasmodium falciparum [7]): 2.1%; Activity (Plasmodium falciparum [8]): 2.1%; Activity (Plasmodium falciparum [9]): 0.6%; Activity (Plasmodium falciparum [10]): 0%; Activity (Plasmodium falciparum [11]): inactive; Activity (Plasmodium falciparum [12]): inactive; IC50 (Plasmodium falciparum [13]): 0.03 µM; IC50 (Plasmodium falciparum [14]): 0.045 µM; ED50 (Plasmodium berghei [15]): 0.56 mg/kg; Activity (Plasmodium berghei [16]): 6.9 - 16.7%; Activity (Plasmodium berghei [17]): 1.7%; Activity (Plasmodium berghei [18]): 95%; ED50 (Plasmodium berghei [19]): 30 mg/kg
13 | C[C@H]1[C@H](OC(=O)CCC(=O)O)O[C@@H]2O[C@@]3(C)CC[C@H]4[C@H](C)CC[C@@H]1[C@@]24OO3 [ARTESUNATE] | – | – | – | ED50 (Plasmodium berghei [15]): 0.1 mg/kg
14 | Nc1ncnc2c1ncn2C[C@@H](O)CP(=O)(O)O | > 1000 µM | > 1000 µM | – | –
15 | O=c1[nH]cnc2c1ncn2CC[C@@H](O)CP(=O)(O)O | > 1000 µM | > 1000 µM | – | –
16 | Nc1nc(N)c2ncn(C[C@H](O)CP(=O)(O)O)c2n1 | 510 µM | > 1000 µM | > 2 | –
17 | Nc1ncnc2c1ncn2CC[C@@H](O)CP(=O)(O)O | > 1000 µM | > 1000 µM | – | –
18 | Nc1ncnc2c1ncn2CC[C@H](O)CP(=O)(O)O | > 1000 µM | > 1000 µM | – | –
19 | Nc1nc2c(ncn2CC[C@H](O)CP(=O)(O)O)c(=O)[nH]1 | 6.1 µM | > 1000 µM | 164 | IC50 (Plasmodium falciparum [13]): 4.5 µM; IC50 (Plasmodium falciparum [14]): 5.6 µM
20 | CCN(CC)CCCC(C)Nc1ccnc2cc(Cl)ccc12 (stereo not drawn) [CHLOROQUINE] | – | 25.3 µM | – | –
21 | Nc1ncc2ncn(CC[C@@H](O)CP(=O)(O)O)c2n1 | 67 µM | > 1000 µM | > 16 | –
22 | Nc1nc(N)c2ncn(C[C@@H](O)CP(=O)(O)O)c2n1 | 327 µM | > 1000 µM | > 2.6 | –
23 | Nc1nc(O)c2ncn(CCCCP(=O)(O)O)c2n1 | 74 µM | > 1000 µM | > 17 | –
24 | Nc1nc(O)c2ncn(CC[C@@H](N)CP(=O)(O)O)c2n1 | > 100 µM | > 1000 µM | – | –
25 | O=c1[nH]c(=O)c2ncn(CC[C@@H](O)CP(=O)(O)O)c2[nH]1 | 590 µM | > 1000 µM | – | –
26 | Nc1nc2c(ncn2C[C@@H](O)CP(=O)(O)O)c(=O)[nH]1 | > 1000 µM | > 1000 µM | – | –
